Experimental data reported in ChEMBL document CHEMBL3046552, “Synthesis and antiviral bioactivities of 2-cyano-3-substituted-amino(phenyl) methylphosphonylacrylates (acrylamides) containing alkoxyethyl moieties” (2010).

What was measured:
Type in all cases: functional
Tobacco mosaic virus [1] = experiment: In vivo antiviral activity against Tobacco mosaic virus (TMV) infected left side of tobacco leaves assessed as protective effect by decreasing local lesion number at 500 mg/l treated 12 hr before viral inoculation measured at 3-4 days after viral challenge
Procedure, shortened: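 Protective mode: compound solution smeared on the left half of same-age N. tabacum leaves, solvent on the right half as control. After 12 h, the leaves were dusted with silicon carbide and brush-inoculated with TMV at 6 × 10^-3 mg/mL. Local lesions counted 3-4 days after inoculation.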

Tobacco mosaic virus [2] = experiment: In vivo antiviral activity against Tobacco mosaic virus (TMV) infected left side of tobacco leaves assessed as curative effect by decreasing local lesion number at 500 mg/l treated after viral inoculation measured at 3-4 days after viral challenge
Procedure, shortened: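 Curative mode: N. tabacum leaves of the same age; compound solution smeared on left half, solvent on right half as control. Local lesions counted 3-4 days after inoculation; three repeats per compound. Inhibition rate derived from average lesion numbers of treated versus untreated control halves. TMV purified from infected leaves (PEG precipitation, 4 °C).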

Tobacco mosaic virus [3] = experiment: In vivo antiviral activity against Tobacco mosaic virus (TMV) infected left side of tobacco leaves assessed as inactivation effect by decreasing local lesion number at 500 mg/l co-incubated with virus for 30 min before inoculation onto leaves measured at 3-4 days after viral challenge
Procedure, shortened: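 TMV, purified from infected N. tabacum leaves by grinding in phosphate buffer and PEG precipitation at 4 °C, was mixed with an equal volume of compound solution for 30 min. The mixture was inoculated on the left half of the leaf and a solvent-virus mixture on the right half as control. Local lesions recorded 3-4 days later.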

SMILES | inhibition in vivo at 500 µg/mL (Tobacco mosaic virus [1]) [%] | inhibition in vivo at 500 µg/mL (Tobacco mosaic virus [2]) [%] | inhibition in vivo at 500 µg/mL (Tobacco mosaic virus [3]) [%]
COCCOC(=O)/C(C#N)=C(\NC(c1ccccc1F)P(=O)(OCCOC)OCCOC)SC (configuration not stated) | 0 | 9.9 | 0
CCOCCOP(=O)(OCCOCC)C(N/C(SC)=C(/C#N)C(=O)NCc1ccccc1)c1ccccc1F (configuration not stated) | 55.4 | 54.3 | 79.9
CCOCCOP(=O)(OCCOCC)C(N/C(SC)=C(/C#N)C(=O)OC)c1ccccc1F (configuration not stated) | 0 | 33 | 12
CCOCCOP(=O)(OCCOCC)C(N/C(SC)=C(/C#N)C(=O)OCCOc1ccccc1)c1ccccc1 (configuration not stated) | 3.8 | 44.1 | 31.9
CNCC(=O)N[C@@H](CO)C(=O)N[C@H]1[C@H](O)[C@@H](O)[C@H](n2ccc(N)nc2=O)O[C@@H]1C(N)=O [NINGNANMYCIN] | 57.7 | 58.9 | 96
CCOC(=O)/C(C#N)=C(\NC(c1ccccc1)P(=O)(OCCOC)OCCOC)SC (configuration not stated) | 21 | 32.1 | 28.3
COCCOP(=O)(OCCOC)C(N/C(SC)=C(/C#N)C(N)=O)c1ccccc1F (configuration not stated) | 30 | 22 | 44.8
CCOCCOP(=O)(OCCOCC)C(N/C(SC)=C(/C#N)C(=O)OCCOc1ccccc1)c1ccccc1F (configuration not stated) | 30.7 | 27.7 | 23.7
COCCOC(=O)/C(C#N)=C(\NC(c1ccccc1)P(=O)(OCCOC)OCCOC)SC (configuration not stated) | 40 | 43.1 | 41.9
COCCOP(=O)(OCCOC)C(N/C(SC)=C(/C#N)C(=O)OC)c1ccccc1F (configuration not stated) | 22 | 34.5 | 41
CCOCCOC(=O)/C(C#N)=C(\NC(c1ccccc1)P(=O)(OCCOCC)OCCOCC)SC (configuration not stated) | 40.7 | 46.4 | 29.5
CCOCCOP(=O)(OCCOCC)C(N/C(SC)=C(/C#N)C(N)=O)c1ccccc1 (configuration not stated) | 54.4 | 56.7 | 80
CCOCCOP(=O)(OCCOCC)C(N/C(SC)=C(/C#N)C(N)=O)c1ccccc1F (configuration not stated) | 30 | 30.6 | 33.9
CCOCCOP(=O)(OCCOCC)C(N/C(SC)=C(/C#N)C(=O)NCc1ccccc1)c1ccccc1 (configuration not stated) | 34.5 | 47.3 | 40.1
COCCOP(=O)(OCCOC)C(N/C(SC)=C(/C#N)C(=O)OC)c1ccccc1 (configuration not stated) | 0 | 28.8 | 0
COCCOP(=O)(OCCOC)C(N/C(SC)=C(/C#N)C(=O)NCc1ccccc1)c1ccccc1F (configuration not stated) | 39.9 | 28.6 | 40.8
COCCOP(=O)(OCCOC)C(N/C(SC)=C(/C#N)C(=O)OCCOc1ccccc1)c1ccccc1F (configuration not stated) | 29 | 41.8 | 44
CCOCCOC(=O)/C(C#N)=C(\NC(c1ccccc1F)P(=O)(OCCOCC)OCCOCC)SC (configuration not stated) | 31 | 41.9 | 40.2
CCOCCOC(=O)/C(C#N)=C(\NC(c1ccccc1)P(=O)(OCCOC)OCCOC)SC (configuration not stated) | 0 | 23.7 | 12.2
COCCOP(=O)(OCCOC)C(N/C(SC)=C(/C#N)C(=O)OCCOc1ccccc1)c1ccccc1 (configuration not stated) | 14.4 | 31 | 21
COCCOP(=O)(OCCOC)C(N/C(SC)=C(/C#N)C(N)=O)c1ccccc1 (configuration not stated) | 50 | 43.2 | 66.7
CCOCCOP(=O)(OCCOCC)C(N/C(SC)=C(/C#N)C(=O)OCCOC)c1ccccc1 (configuration not stated) | 60.2 | 58.8 | 78.9
CCOCCOP(=O)(OCCOCC)C(N/C(SC)=C(/C#N)C(=O)OCCOC)c1ccccc1F (configuration not stated) | 58.9 | 60 | 85.5
CCOCCOP(=O)(OCCOCC)C(N/C(SC)=C(/C#N)C(=O)OCC)c1ccccc1 (configuration not stated) | 45.9 | 51.1 | 35.4
CCOCCOP(=O)(OCCOCC)C(N/C(SC)=C(/C#N)C(=O)OCC)c1ccccc1F (configuration not stated) | 12.9 | 45.6 | 33.4
COCCOP(=O)(OCCOC)C(N/C(SC)=C(/C#N)C(=O)NCc1ccccc1)c1ccccc1 (configuration not stated) | 39.7 | 29.6 | 32.1
CCOC(=O)/C(C#N)=C(\NC(c1ccccc1F)P(=O)(OCCOC)OCCOC)SC (configuration not stated) | 0 | 21.7 | 0
CCOCCOC(=O)/C(C#N)=C(\NC(c1ccccc1F)P(=O)(OCCOC)OCCOC)SC (configuration not stated) | 21.9 | 31.4 | 33.3
CCOCCOP(=O)(OCCOCC)C(N/C(SC)=C(/C#N)C(=O)OC)c1ccccc1 (configuration not stated) | 0 | 4.3 | 0
